Results taken from ChEMBL document CHEMBL2331485, “Pyrimidoaminotropanes as potent, selective, and efficacious small molecule kinase inhibitors of the mammalian target of rapamycin (mTOR)” (J Med Chem, 2013).
The source made the active and inactive calls. No cut-off for these calls is given here.

Legend:
[1] = Antitumor activity against human MCF7-neo/Her2 xenografted in nude mouse at 12.5 mg/kg, qd measured after 14 days; assay type: functional; settings: 336 h, read-out: TGI
Cytochrome P450 3A4 = Cytochrome P450 3A4 (Homo sapiens, UniProt P08684); assay: Time dependent inhibition of human CYP3A4 preincubated for 30 mins in presence of NADPH; assay type: ADME
How it was run: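 TDI IC50 is the inhibitor concentration giving 50% loss of CYP3A4 activity after a 30 min pre-incubation with NADPH. It is reported as clean where no IC50 could be measured.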

[2] = Inhibition of mTORC2 in human NCI-PC3 cells assessed as inhibition of AKT phosphorylation
[3] = Half life in iv dosed dog; assay type: ADME, organism-based, Canis lupus familiaris; settings: in vivo
[4] = Clearance in rat liver microsomes; assay type: ADME, Microsome
Canis familiaris = assay: Unbound blood clearance in iv dosed dog; assay type: ADME, organism-based, Canis lupus familiaris; settings: in vivo
[5] = Volume of distribution at steady state in iv dosed dog; assay type: ADME, organism-based, Canis lupus familiaris; settings: in vivo, read-out: Vdss
Mus musculus [6] = assay: Inhibition of mTORC2-mediated AKT phosphorylation in human PC3 cells xenografted in NCR mouse up to 5 mg/kg, po measured at 6 hrs; assay type: functional, organism-based; set-up: dose 5 mg/kg; settings: PC-3
mTORC1 = mTORC1 (Homo sapiens, UniProt P42345); assay: Inhibition of mTORC1 in human NCI-PC3 cells assessed as inhibition of p70S6K phosphorylation; assay type: cell-based
[7] = molecular target: T1, Phosphatidylinositol 4,5-bisphosphate 3-kinase catalytic subunit delta isoform (Homo sapiens) (UniProt O00329); assay: Inhibition of PI3Kdelta (unknown origin) at 1 uM
T1 sequence (whole entry): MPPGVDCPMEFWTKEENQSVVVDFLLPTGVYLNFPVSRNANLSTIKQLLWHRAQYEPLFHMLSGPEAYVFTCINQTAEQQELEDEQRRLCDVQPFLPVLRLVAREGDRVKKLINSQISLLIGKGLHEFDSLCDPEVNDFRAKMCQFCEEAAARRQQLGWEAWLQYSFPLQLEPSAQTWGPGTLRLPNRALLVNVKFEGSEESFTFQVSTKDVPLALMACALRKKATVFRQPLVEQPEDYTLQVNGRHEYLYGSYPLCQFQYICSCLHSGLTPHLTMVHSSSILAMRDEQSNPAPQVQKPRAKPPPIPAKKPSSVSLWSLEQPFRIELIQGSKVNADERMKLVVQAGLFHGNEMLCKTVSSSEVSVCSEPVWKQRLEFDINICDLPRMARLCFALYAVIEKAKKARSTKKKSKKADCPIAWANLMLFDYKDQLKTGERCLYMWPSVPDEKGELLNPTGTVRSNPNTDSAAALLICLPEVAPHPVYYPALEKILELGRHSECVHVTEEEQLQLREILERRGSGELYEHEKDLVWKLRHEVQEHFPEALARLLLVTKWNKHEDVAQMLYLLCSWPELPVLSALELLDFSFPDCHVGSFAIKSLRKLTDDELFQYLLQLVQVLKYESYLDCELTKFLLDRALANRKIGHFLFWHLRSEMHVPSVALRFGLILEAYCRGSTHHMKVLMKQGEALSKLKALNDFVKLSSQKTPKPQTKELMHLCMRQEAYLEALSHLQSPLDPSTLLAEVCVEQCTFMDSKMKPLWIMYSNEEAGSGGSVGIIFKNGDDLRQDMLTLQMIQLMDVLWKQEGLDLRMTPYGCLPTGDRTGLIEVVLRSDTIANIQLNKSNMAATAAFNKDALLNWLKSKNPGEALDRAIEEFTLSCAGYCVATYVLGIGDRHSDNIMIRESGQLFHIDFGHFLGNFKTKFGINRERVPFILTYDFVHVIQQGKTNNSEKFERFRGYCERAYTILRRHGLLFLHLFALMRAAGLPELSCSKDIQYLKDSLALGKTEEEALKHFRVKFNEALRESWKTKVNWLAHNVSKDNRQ

[8] = Plasma protein binding in rat at 5 uM after 4 hrs by rapid equilibrium dialysis; assay type: ADME, cell-free; settings: read-out: PPB (converted)
Mus musculus [9] = assay: Unbound clearance in mouse at 1 mg/kg, iv; assay type: ADME, organism-based; set-up: dose 1 mg/kg, route intravenous; settings: in vivo
How it was run: (§1)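 Mouse PK used iv dosing at 1 mg/kg as a 60% PEG solution and po dosing at 5 mg/kg as a suspension in MCT. Clearance, unbound clearance, Vss, t1/2 and oral bioavailability were derived from these doses.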

[10] = molecular target: Serine/threonine-protein kinase mTOR (Homo sapiens, UniProt P42345); assay: Inhibition of human recombinant mTOR expressed in insect cells assessed as inhibition of phosphorylation of (GFP)-4-EBP1 protein after 30 mins by fluorescence resonance energy transfer assay
[11] = Clearance in human liver microsomes; assay type: ADME, Microsome
Mus musculus [12] = assay: Inhibition of mTORC1-mediated S6RP phosphorylation in human PC3 cells xenografted in NCR mouse up to 5 mg/kg, po measured at 6 hrs; assay type: functional, organism-based; set-up: dose 5 mg/kg; settings: PC-3
[13] = Plasma protein binding in mouse at 5 uM after 4 hrs by rapid equilibrium dialysis; assay type: ADME, cell-free; settings: read-out: PPB (converted)
[14] = Oral bioavailability in mouse at 5 mg/kg; assay type: ADME, organism-based; settings: in vivo; how it was run: as §1
[15] = Kinetic solubility of the compound; assay type: physicochemical
[16] = Clearance in mouse at 1 mg/kg, iv; assay type: ADME, organism-based; set-up: dose 1 mg/kg, route intravenous; settings: in vivo; how it was run: as §1
[17] = Cytotoxicity against human MCF7 neo/Her2 cells after 3 days by CellTiter-Glo assay; settings: MCF7, 72 h
[18] = Volume of distribution at steady state in mouse at 1 mg/kg, iv; assay type: ADME, organism-based; set-up: dose 1 mg/kg, route intravenous; settings: in vivo, read-out: Vdss; how it was run: as §1
[19] = Plasma protein binding in human at 5 uM after 4 hrs by rapid equilibrium dialysis; assay type: ADME, cell-free; settings: read-out: PPB (converted)
[20] = Clearance in mouse liver microsomes; assay type: ADME, Microsome
[21] = Blood clearance in iv dosed dog; assay type: ADME, organism-based, Canis lupus familiaris; settings: whole blood
[22] = Half life in mouse at 1 mg/kg, iv; assay type: ADME, organism-based; set-up: dose 1 mg/kg, route intravenous; settings: in vivo; how it was run: as §1
PC-3 = assay: Cytotoxicity against human PC3 cells after 4 days by CellTiter-Glo assay; settings: PC-3, 96 h

Chain of Cytochrome P450 3A4 (P08684 whole entry): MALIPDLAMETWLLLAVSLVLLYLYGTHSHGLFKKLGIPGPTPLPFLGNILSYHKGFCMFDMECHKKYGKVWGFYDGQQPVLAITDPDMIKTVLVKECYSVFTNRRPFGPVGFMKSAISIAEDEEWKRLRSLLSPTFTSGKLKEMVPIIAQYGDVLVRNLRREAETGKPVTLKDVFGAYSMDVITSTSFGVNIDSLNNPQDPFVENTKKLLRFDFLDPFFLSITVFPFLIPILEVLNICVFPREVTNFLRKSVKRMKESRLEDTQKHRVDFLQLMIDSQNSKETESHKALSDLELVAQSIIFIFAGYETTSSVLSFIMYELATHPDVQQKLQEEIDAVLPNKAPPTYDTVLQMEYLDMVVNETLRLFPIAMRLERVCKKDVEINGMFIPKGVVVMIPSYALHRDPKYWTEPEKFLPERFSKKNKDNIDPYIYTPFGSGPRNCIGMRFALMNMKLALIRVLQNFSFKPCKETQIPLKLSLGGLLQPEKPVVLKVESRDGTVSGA

## CCNC(=O)Nc1ccc(-c2nc3c(c(N4CCOC[C@@H]4C)n2)C[C@@H]2CC[C@H]3N2C2COC2)cc1
[1]
  inhibition in vivo at 12.5 mg/kg: 57%
Cytochrome P450 3A4
  IC50: > 10000 nM
[2]
  IC50: 3.4 nM
[3]
  half-life: 3.1 h
[4]
  CLhep predicted: 27 mL/min/kg
Canis familiaris
  CL free: 44 mL/min/kg
[5]
  Vd: 3 L/kg
Mus musculus [6]
  inhibition: Active
mTORC1
  IC50: 2.7 nM
[7]
  inhibition: 51%
[8]
  fraction unbound at 4 h, 5 µM: 0.24
Mus musculus [9]
  CL free: 38 mL/min/kg
[10]
  Ki: 1.5 nM
[11]
  CLhep predicted: 14 mL/min/kg
Mus musculus [12]
  inhibition: Active
[13]
  fraction unbound at 4 h, 5 µM: 0.13
[14]
  bioavailability: 82%
[15]
  Kinetic_solubility: soluble
[16]
  clearance: 4.8 mL/min/kg
[17]
  EC50: 75 nM
[18]
  Vd: 0.53 L/kg
[19]
  fraction unbound at 4 h, 5 µM: 0.15
[20]
  CLhep predicted: 51 mL/min/kg
[21]
  clearance: 6 mL/min/kg
[22]
  half-life: 2 h
PC-3
  EC50: 29 nM
